Data taken from ChEMBL document CHEMBL4261626, “Design, synthesis, and effects of novel phenylpyrimidines as glucagon receptor antagonists” (Bioorg Med Chem, 2018).
Active and inactive are the calls of the source. The rule behind the calls is not given here.

Experiments:
Mus musculus [1] = assay: Antihyperglycemic activity in db/db mouse assessed pretreated at 50 mg/kg, po administered via intubation once per day for 4 weeks followed by fasting for 5 hrs before second administration at 50 mg/kg via oral gavage and subsequent glucagon challenge after 1 hr and measured durimng 15 to 60 mins post glucagon injection; format: functional, organism-based
In short: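 Diabetic db/db mice were dosed orally at 50 mg/kg daily for 4 weeks (vehicle 9% cremophore/10% DMSO in sterile water). They were then fasted 5 h and re-dosed 50 mg/kg by gavage. After 1 h they received glucagon 15 μg/kg i.p. Blood glucose was measured at 15, 30, 45 and 60 min. n=4–6/group.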

Mus musculus [2] = assay: Antihyperglycemic activity in db/db mouse assessed as reduction in blood glucose level at 50 mg/kg, po administered once per day for 4 weeks and measured after 12 hrs fasting; format: functional, organism-based
In short: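 Male db/db mice were obtained at 6 weeks; only animals with blood glucose over 400 mg/dL were used. They were dosed 50 mg/kg by oral intubation once daily for 4 weeks, in 9% cremophore with 10% DMSO in sterile water. Fasting blood glucose was read by glucometer after a 12 h fast at week 4. n=7/group.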

Hepatocyte [3] = assay: (§1) Cytotoxicity against C57BL/6N mouse primary hepatocytes assessed as cell viability at 20 uM after 24 hrs by CCK8 assay; format: cell-based; details: hepatocytes, 24 h, 20 µM
In short: (§2)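 Hepatocytes were isolated by portal-vein perfusion and Percoll gradient from 10-week male C57BL/6N mice. Cells were seeded at 1×10^4/well and exposed to 20 μM compound in cell plating reagent for 24 h. CCK-8 was then added for 2 h at 37 °C and absorbance read at 450 nm. Three independent experiments, each in triplicate.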

Hepatocyte [4] = assay: Inhibition of glucagon-induced glucose production in C57BL/6N mouse primary hepatocytes grown under gluconeogenic medium at 20 uM after 3 hrs by glucose assay reagent-based glucose oxidase method; format: functional, cell-based
In short: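 Mouse primary hepatocytes in glucose-free DMEM were given 20 μM compound for 3 h with 10 nM glucagon, 2 mM sodium pyruvate and 20 mM sodium lactate. Medium glucose was measured by glucose assay kit 30 min after glucagon. Three independent experiments.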

Glucagon receptor [5] = target: T1, Glucagon receptor (Homo sapiens, UniProt P47871); assay: Antagonist activity at human glucagon receptor expressed in CHO-K1 GCGR Gs cells assessed as inhibition of glucagon-induced cAMP accumulation pre-incubated for 10 mins before glucagon and forskolin addition and further incubated for 30 mins by luminescence-based assay; format: functional, cell-based; details: in the assay text read “pre-incubated for 15 mins” for “pre-incubated for 10 mins”
T1 sequence (P47871 whole entry): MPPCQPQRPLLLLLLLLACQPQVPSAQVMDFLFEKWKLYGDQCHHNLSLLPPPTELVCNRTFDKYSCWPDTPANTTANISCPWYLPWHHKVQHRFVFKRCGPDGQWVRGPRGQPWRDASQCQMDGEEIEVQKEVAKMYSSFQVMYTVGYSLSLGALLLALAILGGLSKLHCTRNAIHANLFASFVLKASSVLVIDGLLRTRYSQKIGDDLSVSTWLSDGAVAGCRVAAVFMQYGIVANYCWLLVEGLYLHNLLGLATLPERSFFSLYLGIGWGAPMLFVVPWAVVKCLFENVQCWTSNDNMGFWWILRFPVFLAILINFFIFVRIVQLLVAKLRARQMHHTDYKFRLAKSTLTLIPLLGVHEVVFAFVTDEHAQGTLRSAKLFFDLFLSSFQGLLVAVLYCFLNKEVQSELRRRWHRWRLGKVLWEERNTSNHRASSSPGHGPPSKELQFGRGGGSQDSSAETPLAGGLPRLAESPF
In short: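 Glucagon-receptor CHO-K1 GCGR Gs cells (1×10^4/well, plated the day before) were exposed to compound at 0.0001–100 μM in PBS for 15 min at 37 °C. Cells were then stimulated with 0.1 nM glucagon and 10 μM forskolin for 30 min. cAMP was measured by HitHunter luminescence. IC50 was fitted from three independent determinations.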

Glucagon receptor [6] = target: T1, Glucagon receptor; assay: Antagonist activity at human glucagon receptor expressed in CHO-K1 GCGR Gs cells assessed as inhibition of glucagon-induced cAMP accumulation at 10 uM pre-incubated for 10 mins before glucagon and forskolin addition and further incubated for 30 mins by luminescence-based assay; format: functional, cell-based; details: in the assay text read “pre-incubated for 15 mins” for “pre-incubated for 10 mins”
In short: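 CHO-K1 GCGR Gs cells were seeded at 1×10^4/well. The next day they were pre-treated with compound at 10 μM in PBS for 15 min at 37 °C, 5% CO₂. Then 0.1 nM glucagon plus 10 μM forskolin was added for a further 30 min. cAMP was read by HitHunter enzyme-complementation luminescence. Three independent experiments.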

[7] = as §1; format: cell-based, Hepatocyte; details: C57BL/6N, primary hepatocytes, read-out: Activity; in short: as §2
Hepatocyte [8] = assay: Inhibition of glucagon-induced glucose production in C57BL/6N mouse primary hepatocytes grown under gluconeogenic medium at 20 uM after 30 mins by glucose assay reagent-based glucose oxidase method; format: functional; details: 0.5 h
In short: (§3)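 Primary mouse hepatocytes were plated at 2.5×10^5/well. After 24 h they were washed and held 3 h in glucose-free DMEM. Compound (20 μM screen, or 1–100 μM series) was then added with 20 mM sodium lactate, 2 mM sodium pyruvate and 10 nM glucagon. Medium glucose was assayed by kit after 30 min and normalized to cellular protein. Five independent experiments, each in triplicate.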

Hepatocyte [9] = assay: Inhibition of glucagon-induced glucose production in C57BL/6N mouse primary hepatocytes grown under gluconeogenic medium after 30 mins by glucose assay reagent-based glucose oxidase method; format: functional, cell-based; in short: as §3
Hepatocyte [10] = assay: Inhibition of glucagon-induced glucose production in C57BL/6N mouse primary hepatocytes grown under gluconeogenic medium at 10 uM after 30 mins by glucose assay reagent-based glucose oxidase method; format: functional, cell-based; in short: as §3

Row | Compound | IC50 (Glucagon receptor [5]) [µM] | inhibition (Glucagon receptor [6]) [%] | viability at 24 h, 20 µM [7] [%] | inhibition at 20 µM (Hepatocyte [8]) [%] | also measured
1 | CCCC[C@H](Oc1ncc(-c2ccccc2)cn1)c1ccc(C(=O)NCCC(=O)O)cc1 | 8.5 | – | – | – | Activity (Mus musculus [1]): Active; Activity (Mus musculus [2]): Active; Activity (Hepatocyte [3]): Toxic; inhibition (Hepatocyte [4]): Active
2 | CCCCC(Oc1ncc(-c2ccc(CC)cc2)cn1)c1ccc(C(=O)NCCC(=O)O)cc1 (configuration not stated) | 17.7 | > 60 | > 80 | > 60 | –
3 | CCCCC(Oc1ncc(-c2cc(Cl)cc(Cl)c2)cn1)c1ccc(C(=O)NCCC(=O)O)cc1 (configuration not stated) | 6.9 | > 60 | > 80 | > 60 | inhibition (Hepatocyte [9]): Dose-dependent effect
4 | CCCCC(Oc1ncc(-c2ccc(C(C)(C)C)cc2)cn1)c1ccc(C(=O)NCCC(=O)O)cc1 (configuration not stated) | 6 | > 60 | > 80 | > 60 | inhibition (Hepatocyte [9]): Dose-dependent effect; inhibition (Hepatocyte [10]): Active
5 | CCCC[C@H](Oc1ncc(-c2ccc(C(C)(C)C)cc2)cn1)c1ccc(C(=O)NCCC(=O)O)cc1 | – | – | – | – | Activity (Hepatocyte [3]): Toxic; inhibition (Hepatocyte [4]): inactive
6 | CCCCC(Oc1ncc(-c2ccccc2)cn1)c1ccc(C(=O)NCCC(=O)O)cc1 (configuration not stated) | 4.1 | > 60 | > 80 | > 60 | inhibition (Hepatocyte [9]): Dose-dependent effect; inhibition (Hepatocyte [10]): Active
7 | CCCCC(Oc1ncc(-c2ccc(Oc3ccccc3)cc2)cn1)c1ccc(C(=O)NCCC(=O)O)cc1 (configuration not stated) | 8.2 | > 60 | > 80 | > 60 | –
8 | CCCC[C@@H](Oc1ncc(-c2ccc(C(C)(C)C)cc2)cn1)c1ccc(C(=O)NCCC(=O)O)cc1 | – | – | – | – | Activity (Hepatocyte [3]): Toxic; inhibition (Hepatocyte [4]): inactive
9 | CCCC[C@@H](Oc1ncc(-c2ccccc2)cn1)c1ccc(C(=O)NCCC(=O)O)cc1 | 9.3 | – | – | – | Activity (Mus musculus [1]): Active; Activity (Mus musculus [2]): Active; Activity (Hepatocyte [3]): Non-Toxic; inhibition (Hepatocyte [4]): Active
10 | CCC(CC)C(=O)Nc1sc2c(c1C#N)CCC(C(C)(C)CC)C2 (configuration not stated) | – | > 60 | > 80 | – | –
11 | Cc1cc(O[C@@H](CCC(F)(F)F)c2ccc(C(=O)NCCC(=O)O)cc2)cc(C)c1-c1ccc(C(C)(C)C)cc1 | – | – | – | – | Activity (Mus musculus [2]): inactive

The next lines start with results.

Row | IC50 (Glucagon receptor [5]) [µM] | inhibition (Glucagon receptor [6]) [%] | Compound | viability at 24 h, 20 µM [7] [%] | inhibition at 20 µM (Hepatocyte [8]) [%] | also measured
12 | – | > 60 | CCCCC(Oc1ncc(-c2ccc(Cl)cc2)cn1)c1ccc(C(=O)NCCC(=O)O)cc1 (configuration not stated) | > 80 | – | –
13 | – | > 60 | CCCCC(Oc1ncc(-c2ccc(C(F)(F)F)cc2)cn1)c1ccc(C(=O)NCCC(=O)O)cc1 (configuration not stated) | > 80 | – | –
14 | – | > 60 | CCCCC(Oc1ncc(-c2ccc(C(F)(F)F)cc2F)cn1)c1ccc(C(=O)NCCC(=O)O)cc1 (configuration not stated) | > 80 | – | –
15 | – | > 60 | CCCCC(Oc1ncc(-c2ccccc2Cl)cn1)c1ccc(C(=O)NCCC(=O)O)cc1 (configuration not stated) | > 80 | – | –
16 | – | > 60 | CCCCC(Oc1ncc(-c2cccc(Cl)c2)cn1)c1ccc(C(=O)NCCC(=O)O)cc1 (configuration not stated) | > 80 | – | –
